Laboratory results taken from ChEMBL document CHEMBL1149302, “Design, synthesis, and pharmacological characterization of novel, potent NMDA receptor antagonists” (J Med Chem, 2004).
Calls of active or inactive are those of the source. The calls are words filed in the database; no cut-off is given here.

Key:
Glutamate NMDA receptor [1] = experiment: Displacement of [3H]CGP-39653 from rat brain NMDA receptor
How it was run: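 Rat brain membranes prepared per Ransom and Stec with modifications. Binding with 2 nM [3H]CGP 39653, with bound radioactivity measured by scintillation counting. Racemates tested. Values are antilog of log mean of at least three experiments.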

[2] = Displacement of [3H]AMPA from rat cortex AMPA receptor
How it was run: (§1)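 Rat brain membranes prepared per Ransom and Stec with modifications. Radioligand binding with 5 nM [3H]AMPA, or 5 nM [3H]kainic acid in the absence of CaCl2. Bound radioactivity measured by scintillation counting. Racemates tested. Values are antilog of log mean of at least three experiments.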

[3] = Displacement of [3H]kainic acid from rat brain kainate receptor; how it was run: as §1
Mus musculus [4] = experiment: Anticonvulsant activity in ip dosed DBA/2 mouse assessed as inhibition of clonic seizures; assay type: functional; settings: DBA/2, ip
How it was run: (§2)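 Male DBA/2 mice (6-12 g, 22-26 days old) dosed ip in 100 μL/10 g. Compounds dissolved in 0.1 mM NaOH and brought to pH 7.3-7.7 with phosphate buffer; vehicle water. 45 min after dosing, a 110 dB bell sounded for 60 s or until clonic seizure onset. Seizure scoring: wild running 1, clonus 2, tonic extension 3, respiratory arrest 4. ED50 reported in μmol/kg.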

Mus musculus [5] = experiment: Anticonvulsant activity in ip dosed DBA/2 mouse assessed as inhibition of tonic extension seizures; assay type: functional; settings: DBA/2, ip; how it was run: as §2
[6] = target: Metabotropic glutamate receptor 1 (Rattus norvegicus) (UniProt P23385); experiment: Activity at rat mGluR1 expressed in CHO cells at 1 mM; assay type: cell-based
Metabotropic glutamate receptor 1 (Rattus norvegicus), sequence (P23385 19-1199 limits assumed): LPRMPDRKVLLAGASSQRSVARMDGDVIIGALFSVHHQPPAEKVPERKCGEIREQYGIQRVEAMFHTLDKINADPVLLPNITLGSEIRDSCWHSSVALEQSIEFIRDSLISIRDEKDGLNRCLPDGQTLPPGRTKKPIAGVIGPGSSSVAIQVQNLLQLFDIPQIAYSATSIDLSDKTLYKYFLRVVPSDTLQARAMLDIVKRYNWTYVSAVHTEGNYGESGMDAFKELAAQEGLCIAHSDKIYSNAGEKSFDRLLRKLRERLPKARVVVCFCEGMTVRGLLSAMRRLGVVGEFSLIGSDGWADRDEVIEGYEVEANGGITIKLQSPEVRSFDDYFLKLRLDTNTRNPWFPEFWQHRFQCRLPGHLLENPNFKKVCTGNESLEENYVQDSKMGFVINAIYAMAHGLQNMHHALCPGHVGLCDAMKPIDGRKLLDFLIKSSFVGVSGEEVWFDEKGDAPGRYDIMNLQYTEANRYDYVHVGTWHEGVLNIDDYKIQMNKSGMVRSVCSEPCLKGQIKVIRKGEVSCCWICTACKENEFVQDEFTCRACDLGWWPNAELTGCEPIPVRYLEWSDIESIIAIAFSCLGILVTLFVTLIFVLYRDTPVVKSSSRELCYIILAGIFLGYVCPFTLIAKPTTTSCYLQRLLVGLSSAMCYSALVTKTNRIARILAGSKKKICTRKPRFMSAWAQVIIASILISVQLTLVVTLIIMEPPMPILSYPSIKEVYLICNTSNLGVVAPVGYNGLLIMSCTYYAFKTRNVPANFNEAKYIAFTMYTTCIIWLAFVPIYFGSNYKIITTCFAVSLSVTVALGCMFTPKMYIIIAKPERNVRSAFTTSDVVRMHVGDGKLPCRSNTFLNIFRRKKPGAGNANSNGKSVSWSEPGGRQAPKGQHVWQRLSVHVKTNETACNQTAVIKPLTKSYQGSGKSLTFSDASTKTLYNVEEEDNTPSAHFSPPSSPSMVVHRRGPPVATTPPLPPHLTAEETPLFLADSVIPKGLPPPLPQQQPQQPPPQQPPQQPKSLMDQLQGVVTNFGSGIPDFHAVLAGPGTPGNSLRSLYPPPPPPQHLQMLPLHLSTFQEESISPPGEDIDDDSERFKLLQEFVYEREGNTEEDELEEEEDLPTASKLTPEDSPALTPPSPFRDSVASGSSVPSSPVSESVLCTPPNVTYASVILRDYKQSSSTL
How it was run: (§3)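 Rat mGluR1α, mGluR2, mGluR4a and mGluR5a each expressed in CHO cell lines. Compounds tested at 1 mM for both agonist and antagonist activity.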

[7] = target: Metabotropic glutamate receptor 5 (Rattus norvegicus) (UniProt P31424); experiment: Activity at rat mGluR5a expressed in CHO cells at 1 mM; assay type: cell-based; how it was run: as §3
Metabotropic glutamate receptor 5 (Rattus norvegicus), sequence (P31424 21-1203 limits assumed): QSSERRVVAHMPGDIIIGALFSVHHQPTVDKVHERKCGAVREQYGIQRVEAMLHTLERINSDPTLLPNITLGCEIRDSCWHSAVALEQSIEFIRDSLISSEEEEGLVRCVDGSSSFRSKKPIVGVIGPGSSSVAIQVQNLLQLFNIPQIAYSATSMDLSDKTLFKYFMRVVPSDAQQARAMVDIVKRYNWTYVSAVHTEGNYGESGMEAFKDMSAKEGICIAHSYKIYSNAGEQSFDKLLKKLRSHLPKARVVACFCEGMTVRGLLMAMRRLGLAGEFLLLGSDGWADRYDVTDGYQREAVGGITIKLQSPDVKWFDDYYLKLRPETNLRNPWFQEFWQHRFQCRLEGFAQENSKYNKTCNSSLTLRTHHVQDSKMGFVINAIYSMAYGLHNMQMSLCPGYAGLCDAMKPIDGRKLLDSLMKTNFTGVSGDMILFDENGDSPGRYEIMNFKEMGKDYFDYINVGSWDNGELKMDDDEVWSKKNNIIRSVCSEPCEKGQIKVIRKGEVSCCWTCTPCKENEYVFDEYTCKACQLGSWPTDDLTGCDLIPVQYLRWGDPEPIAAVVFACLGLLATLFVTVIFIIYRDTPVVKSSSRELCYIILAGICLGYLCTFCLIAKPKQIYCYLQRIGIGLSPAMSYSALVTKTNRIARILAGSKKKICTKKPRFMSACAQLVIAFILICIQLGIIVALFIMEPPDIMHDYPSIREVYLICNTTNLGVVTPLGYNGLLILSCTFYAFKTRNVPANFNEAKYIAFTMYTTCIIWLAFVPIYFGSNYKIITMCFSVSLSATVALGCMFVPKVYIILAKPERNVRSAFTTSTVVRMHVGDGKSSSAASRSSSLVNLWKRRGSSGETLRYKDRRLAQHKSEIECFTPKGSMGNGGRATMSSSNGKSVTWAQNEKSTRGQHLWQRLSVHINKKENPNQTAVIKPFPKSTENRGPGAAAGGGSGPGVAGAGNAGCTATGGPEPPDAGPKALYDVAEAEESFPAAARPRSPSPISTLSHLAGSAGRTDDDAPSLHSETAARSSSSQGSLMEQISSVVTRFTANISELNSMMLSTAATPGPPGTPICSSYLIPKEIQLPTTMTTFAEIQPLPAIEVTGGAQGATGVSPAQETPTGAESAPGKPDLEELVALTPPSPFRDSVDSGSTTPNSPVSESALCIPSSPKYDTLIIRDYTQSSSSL

[8] = target: Metabotropic glutamate receptor 2 (Rattus norvegicus) (UniProt P31421); experiment: Activity at rat mGluR2 expressed in CHO cells at 1 mM; assay type: cell-based; how it was run: as §3
Metabotropic glutamate receptor 2 (Rattus norvegicus), sequence (P31421 19-872 limits assumed): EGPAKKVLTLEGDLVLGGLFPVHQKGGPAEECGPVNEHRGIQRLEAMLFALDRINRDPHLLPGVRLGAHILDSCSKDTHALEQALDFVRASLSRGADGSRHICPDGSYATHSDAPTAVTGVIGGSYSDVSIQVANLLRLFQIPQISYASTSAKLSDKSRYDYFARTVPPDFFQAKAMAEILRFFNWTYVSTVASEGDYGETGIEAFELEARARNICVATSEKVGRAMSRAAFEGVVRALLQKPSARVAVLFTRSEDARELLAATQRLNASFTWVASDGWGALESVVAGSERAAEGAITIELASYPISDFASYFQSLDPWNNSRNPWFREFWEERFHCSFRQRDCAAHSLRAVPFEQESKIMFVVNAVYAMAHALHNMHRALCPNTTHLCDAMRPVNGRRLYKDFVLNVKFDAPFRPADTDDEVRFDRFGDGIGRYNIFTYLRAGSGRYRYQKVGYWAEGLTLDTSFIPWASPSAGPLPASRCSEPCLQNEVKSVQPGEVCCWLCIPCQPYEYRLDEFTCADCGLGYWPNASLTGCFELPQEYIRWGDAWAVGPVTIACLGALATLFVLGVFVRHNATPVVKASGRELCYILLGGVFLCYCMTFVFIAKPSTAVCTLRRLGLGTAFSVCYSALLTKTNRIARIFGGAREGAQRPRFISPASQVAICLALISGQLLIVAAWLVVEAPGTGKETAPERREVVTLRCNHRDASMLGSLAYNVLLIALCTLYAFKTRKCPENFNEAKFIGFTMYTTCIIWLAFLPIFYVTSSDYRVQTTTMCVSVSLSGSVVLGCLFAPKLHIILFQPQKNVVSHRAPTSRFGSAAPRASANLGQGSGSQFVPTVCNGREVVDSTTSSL

[9] = target: Metabotropic glutamate receptor 4 (Rattus norvegicus) (UniProt P31423); experiment: Activity at rat mGluR4a expressed in CHO cells at 1 mM; assay type: cell-based; how it was run: as §3
Metabotropic glutamate receptor 4 (Rattus norvegicus), sequence (P31423 whole entry): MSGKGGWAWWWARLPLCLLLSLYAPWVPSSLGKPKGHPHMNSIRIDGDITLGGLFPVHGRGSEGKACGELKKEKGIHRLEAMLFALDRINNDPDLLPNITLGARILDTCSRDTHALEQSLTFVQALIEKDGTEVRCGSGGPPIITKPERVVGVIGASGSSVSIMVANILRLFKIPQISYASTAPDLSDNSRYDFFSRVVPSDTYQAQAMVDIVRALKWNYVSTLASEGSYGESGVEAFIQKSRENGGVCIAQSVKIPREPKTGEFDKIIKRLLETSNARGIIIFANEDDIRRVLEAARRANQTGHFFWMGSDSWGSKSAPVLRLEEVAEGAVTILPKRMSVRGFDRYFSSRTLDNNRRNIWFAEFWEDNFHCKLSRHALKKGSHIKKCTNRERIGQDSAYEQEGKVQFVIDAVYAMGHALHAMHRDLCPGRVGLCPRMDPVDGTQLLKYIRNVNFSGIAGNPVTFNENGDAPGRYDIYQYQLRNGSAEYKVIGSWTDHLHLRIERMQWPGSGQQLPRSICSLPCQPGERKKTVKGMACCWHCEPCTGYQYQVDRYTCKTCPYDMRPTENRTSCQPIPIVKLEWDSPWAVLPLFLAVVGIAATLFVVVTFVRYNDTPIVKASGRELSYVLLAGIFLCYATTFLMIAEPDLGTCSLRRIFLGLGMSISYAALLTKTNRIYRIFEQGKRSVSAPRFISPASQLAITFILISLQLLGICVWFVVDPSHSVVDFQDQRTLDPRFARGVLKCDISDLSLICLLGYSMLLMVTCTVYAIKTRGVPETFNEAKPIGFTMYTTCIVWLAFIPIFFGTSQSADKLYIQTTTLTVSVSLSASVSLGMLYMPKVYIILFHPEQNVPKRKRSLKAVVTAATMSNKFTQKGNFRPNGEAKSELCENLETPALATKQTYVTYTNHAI

[10] = Activity at NMDA receptor in rat corticle slice assessed as antagonism of 10 uM NMDA-induced response; assay type: functional
How it was run: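 Modified rat cortical wedge preparation; depolarizing responses induced by NMDA (10 μM) recorded and antagonism measured. Racemates tested. Values are antilog of the log mean of at least three individual experiments, with ±SEM on a logarithmic distribution.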

Rattus norvegicus [11] = organism: Rattus norvegicus; experiment: Activity at AMPA receptor in rat cortical slice assessed as antagonism of 5 uM AMPA-induced response; assay type: functional
Rattus norvegicus [12] = organism: Rattus norvegicus; experiment: Activity at Kainate receptor in rat cortical slice assessed as antagonism of 5 uM kainic acid-induced response; assay type: functional
Mus musculus [13] = experiment: Induction of sedation in DBA/2 mouse at 100 […], ip; assay type: functional, organism-based
Mus musculus [14] = experiment: Reduction of locomotor activity in DBA/2 mouse at 100 […], ip; assay type: functional, organism-based
Glutamate NMDA receptor [15] = experiment: Displacement of [3H]CPP from rat brain NMDA receptor

SMILES | Ki (Glutamate NMDA receptor [1]) | IC50 [2] | IC50 [3] | Activity [6] | Activity [7] | Activity [8] | Activity [9] | IC50 [10] | Activity (Rattus norvegicus [11]) | Activity (Rattus norvegicus [12]) | Ki (Glutamate NMDA receptor [15]) | ED50 (Mus musculus [4]) | ED50 (Mus musculus [5]) | Activity (Mus musculus [13]) | Activity (Mus musculus [14])
CC1(C)ON=C(C(=O)O)[C@H]1C[C@H](N)C(=O)O (relative stereo) | 79000 nM | 12 µM | > 100 µM | inactive | inactive | inactive | inactive |  |  |  |  |  |  |  | 
N[C@@H](C[C@@H]1CC(C(=O)O)=NO1)C(=O)O (relative stereo) | 210 nM | > 100 µM | > 100 µM | inactive | inactive | inactive | inactive | 14.2 µM | inactive | inactive |  | 17.9 µmol/kg | 13.9 µmol/kg | Active | Active
N[C@H](C[C@@H]1CC(C(=O)O)=NO1)C(=O)O (relative stereo) | 960 nM | > 100 µM | > 100 µM | inactive | inactive | inactive | inactive |  |  |  |  | 29.9 µmol/kg | 19.7 µmol/kg |  | 
O=C1NC(=O)C(c2ccccc2)(c2ccccc2)N1 [PHENYTOIN] |  |  |  |  |  |  |  |  |  |  |  | 9.1 µmol/kg | 7.3 µmol/kg |  | 

The next lines start with results.

Ki (Glutamate NMDA receptor [1]) | IC50 [2] | IC50 [3] | Activity [6] | Activity [7] | Activity [8] | Activity [9] | IC50 [10] | Activity (Rattus norvegicus [11]) | Activity (Rattus norvegicus [12]) | Ki (Glutamate NMDA receptor [15]) | SMILES | ED50 (Mus musculus [4]) | ED50 (Mus musculus [5]) | Activity (Mus musculus [13]) | Activity (Mus musculus [14])
370 nM | > 100 µM | > 100 µM |  |  |  |  |  |  |  |  | N[C@@]1(C(=O)O)C[C@@H]2ON=C(C(=O)O)[C@@H]2C1 (racemic) | 28 µmol/kg | 22 µmol/kg |  | 
> 100000 nM | > 100 µM | > 100 µM | inactive | inactive | inactive | inactive |  |  |  |  | CC1(C)ON=C(C(=O)O)[C@H]1C[C@@H](N)C(=O)O (relative stereo) |  |  |  | 
 |  |  |  |  |  |  |  |  |  | 40 nM | O=C(O)C1CN(C/C=C/P(=O)(O)O)CCN1 (single isomer, unassigned; (-)) | 3.5 µmol/kg | 1.3 µmol/kg |  | 
